Assay results: ChEMBL document CHEMBL4007396, “New diphenylmethane derivatives as peroxisome proliferator-activated receptor alpha/gamma dual agonists endowed with anti-proliferative effects and mitochondrial activity” (Eur J Med Chem, 2017)
Active and inactive are the calls of the source. No cut-off for these calls is given here.

Legend:
[1] = target: T1, Peroxisome proliferator-activated receptor alpha (Homo sapiens) (UniProt Q07869); test: Agonist activity at PPARalpha in human HepG2 cells assessed as increase in CPT1 mRNA level at 1 uM after 24 hrs by RT-PCR method; assay type: cell-based
T1 sequence (whole entry): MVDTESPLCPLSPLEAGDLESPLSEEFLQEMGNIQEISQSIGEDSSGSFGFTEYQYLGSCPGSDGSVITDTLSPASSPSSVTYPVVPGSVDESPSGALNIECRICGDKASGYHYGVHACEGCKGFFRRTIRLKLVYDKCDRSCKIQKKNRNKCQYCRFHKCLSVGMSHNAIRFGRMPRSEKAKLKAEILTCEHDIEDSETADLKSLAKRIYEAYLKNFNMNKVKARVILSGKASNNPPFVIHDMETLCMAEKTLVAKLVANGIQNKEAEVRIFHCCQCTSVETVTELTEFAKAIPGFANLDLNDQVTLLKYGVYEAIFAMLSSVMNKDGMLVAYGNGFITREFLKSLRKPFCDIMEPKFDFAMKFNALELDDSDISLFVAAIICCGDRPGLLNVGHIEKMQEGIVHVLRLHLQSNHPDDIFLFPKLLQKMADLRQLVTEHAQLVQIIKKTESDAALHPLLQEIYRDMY
In short: (§1)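 Serum-free HepG2 exposed 24 h to 1 μM test agent (Wy-14,643 reference at 50 μM). RNA extracted from 1x10⁶ cells; TaqMan real-time RT-PCR for CAC, CPT1 or PPARα, normalized to β-actin. Mean ± SD of three independent duplicate experiments; one-way ANOVA with Bonferroni test.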

[2] = system: HEK-293T; test: Effect on p21waf1/cip1 protein expression in HEK293T cells at 10 uM after 48 hrs by Western blot method; assay type: cell-based; settings: human
In short: (§2)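 HT-29 or HEK293T cells in DMEM/10% FBS treated 48 h with 10 μM compound (DMSO vehicle, final below 0.1%). RIPA lysates (with protease inhibitors), 80 μg protein per lane immunoblotted for p21waf1/cip1 with β-actin loading control; densitometric p21/β-actin ratio, mean ± SD of at least three independent experiments.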

[3] = target: T2, Peroxisome proliferator-activated receptor gamma (Homo sapiens) (UniProt P37231); test: Agonist activity at PPARgamma in human HT-29 cells harboring APC mutant assessed as inhibition of Wnt/beta-catenin signaling pathway by measuring decrease in c-Myc level at 10 uM treated for 24 hrs by Western blot method; assay type: cell-based
T2 sequence (whole entry): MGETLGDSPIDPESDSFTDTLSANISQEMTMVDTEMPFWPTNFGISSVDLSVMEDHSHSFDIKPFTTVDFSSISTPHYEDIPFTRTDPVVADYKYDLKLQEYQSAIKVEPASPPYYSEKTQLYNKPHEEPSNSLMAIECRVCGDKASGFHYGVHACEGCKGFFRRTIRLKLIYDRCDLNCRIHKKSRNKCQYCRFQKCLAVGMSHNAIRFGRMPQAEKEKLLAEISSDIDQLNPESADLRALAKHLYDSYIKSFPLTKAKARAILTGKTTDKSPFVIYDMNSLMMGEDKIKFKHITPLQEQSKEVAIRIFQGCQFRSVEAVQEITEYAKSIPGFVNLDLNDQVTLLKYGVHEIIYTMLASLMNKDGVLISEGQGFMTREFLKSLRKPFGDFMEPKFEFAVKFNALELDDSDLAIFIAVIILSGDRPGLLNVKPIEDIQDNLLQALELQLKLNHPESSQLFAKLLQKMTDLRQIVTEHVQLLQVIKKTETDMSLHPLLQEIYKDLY
In short: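 RIPA lysates, 80 μg protein immunoblotted for c-Myc with β-actin loading control; c-Myc/β-actin densitometry, mean ± SD of at least three independent experiments.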

[4] = target: T1, Peroxisome proliferator-activated receptor alpha (Homo sapiens); test: Agonist activity at PPARalpha in human HepG2 cells assessed as increase in CAC mRNA level at 1 uM after 24 hrs by RT-PCR method; assay type: cell-based; in short: as §1
[5] = target: T3, Peroxisome proliferator-activated receptor gamma (Homo sapiens, UniProt P37231); test: Binding affinity to PPARgamma (unknown origin) assessed as thermodynamic dissociation constant by SPR assay; settings: read-out: Kd
T3 sequence (P37231 whole entry): T2 sequence (whole entry)

[6] = target: T3, Peroxisome proliferator-activated receptor gamma; test: Transactivation of GAL4-fused human PPARgamma LBD expressed in human HepG2 cells after 20 hrs by luciferase reporter gene assay; assay type: cell-based
[7] = target: T4, Bile acid receptor (Homo sapiens) (UniProt Q96RI1); test: Agonist activity at GAL4-fused human FXR LBD expressed in human HepG2 cells up to 2 uM after 20 hrs by luciferase reporter gene assay; assay type: cell-based
T4 sequence (whole entry): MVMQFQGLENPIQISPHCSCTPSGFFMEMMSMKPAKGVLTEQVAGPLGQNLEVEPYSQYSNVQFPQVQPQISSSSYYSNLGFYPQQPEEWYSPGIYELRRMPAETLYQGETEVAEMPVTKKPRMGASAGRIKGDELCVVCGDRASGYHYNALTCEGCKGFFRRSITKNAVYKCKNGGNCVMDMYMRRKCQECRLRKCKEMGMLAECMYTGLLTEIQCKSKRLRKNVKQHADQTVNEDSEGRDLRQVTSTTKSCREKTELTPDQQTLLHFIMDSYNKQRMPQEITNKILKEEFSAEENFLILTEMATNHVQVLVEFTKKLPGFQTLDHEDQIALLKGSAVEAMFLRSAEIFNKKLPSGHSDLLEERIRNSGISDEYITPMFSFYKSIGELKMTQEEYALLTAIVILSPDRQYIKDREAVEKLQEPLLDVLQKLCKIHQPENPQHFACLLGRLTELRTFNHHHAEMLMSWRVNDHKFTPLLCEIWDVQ
In short: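 HepG2 in MEM/10% FBS, calcium-phosphate co-transfection 24 h after seeding with GAL4-FXR-LBD (30 ng), pGAL5TKpGL3 luciferase reporter (100 ng) and pCMVβgal (250 ng); 4 h later, 20 h ligand exposure in triplicate. Luciferase normalized to β-galactosidase (ONPG); efficacy as % of maximal fold induction of chenodeoxycholic acid reference; tested up to 2 μM.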

[8] = target: T1, Peroxisome proliferator-activated receptor alpha (Homo sapiens); test: Agonist activity at PPARalpha assessed as induction of positive regulatory loop based receptor transcriptional activation by measuring upregulation of PPARalpha mRNA level in human HepG2 cells at 1 uM after 24 hrs by RT-PCR method; assay type: cell-based; in short: as §1
[9] = target: T5, Peroxisome proliferator-activated receptor alpha (Homo sapiens, UniProt Q07869); test: Binding affinity to PPARalpha (unknown origin) assessed as kinetic dissociation constant by SPR assay
T5 sequence (Q07869 whole entry): T1 sequence (whole entry)

[10] = target: T5, Peroxisome proliferator-activated receptor alpha; test: Transactivation of GAL4-fused human PPARalpa LBD expressed in human HepG2 cells after 20 hrs by luciferase reporter gene assay; assay type: cell-based
[11] = target: T2, Peroxisome proliferator-activated receptor gamma (Homo sapiens); test: Agonist activity at PPARgamma in human HT-29 cells assessed as upregulation of p21waf1/cip1 protein expression at 10 uM after 48 hrs by Western blot method; assay type: cell-based; in short: as §2
[12] = target: T1, Peroxisome proliferator-activated receptor alpha (Homo sapiens); test: Agonist activity at PPARalpha in human HepG2 cells assessed as increase in CAC protein expression level at 1 uM after 48 hrs by Western blot method; assay type: cell-based
In short: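 HepG2 serum-depleted 24 h, then treated 48 h with 1 μM compound (Wy-14,643 at 50 μM as reference). Nitrocellulose immunoblots probed for CAC, CPT1 or PPARα with β-actin loading control, chemiluminescent detection; band densitometry expressed as fold change versus untreated cells; three independent experiments.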

SMILES	Activity [1]	Activity [2]	Activity [3]	Activity [4]	Kd [5] [nM]	EC50 [6] [nM]	Activity [7]	Activity [8]	Kd [9] [s⁻¹]	EC50 [10] [nM]	Activity [11]	Activity [12]
C[C@H](Oc1ccc(Cc2ccc(OCc3coc(-c4ccccc4)n3)cc2)cc1)C(=O)O	Active	Non-Toxic	Active	Active	4.9	300	inactive	Active	0.016	46	Active	Active
C[C@@H](Oc1ccc(Cc2ccc(OCc3coc(-c4ccccc4)n3)cc2)cc1)C(=O)O	Active	Non-Toxic	Active	Active	3.7	280	inactive	Active	0.025	42	Active	Active
